The source of these data is ChEMBL document CHEMBL4024803, “New Steroidal 4-Aminoquinolines Antagonize Botulinum Neurotoxin Serotype A in Mouse Embryonic Stem Cell Derived Motor Neurons in Postintoxication Model” (J Med Chem, 2018).

Series [1] has as its target Botulinum neurotoxin type A (Clostridium botulinum) (UniProt P0DPI0). Put plainly: Inhibition of Clostridium botulinum BoNT/A holotoxin-mediated SNAP-25 cleavage in mouse HBG3 cell-derived motor neurons assessed as full length of SNAP-25 at 10 uM preincubated for 30 mins followed by intoxication measured after 4 hrs by Western blot method relative to control. Also noted: scale not given: the % may be the effect or the level left. Background: Immunoblotting shows a protein as a band on a membrane.

For series [2] the target is unchanged. The experiment in a line: Inhibition of Clostridium botulinum BoNT/A holotoxin-mediated SNAP-25 cleavage in mouse HBG3 cell-derived motor neurons assessed as full length of SNAP-25 at 20 uM preincubated for 30 mins followed by intoxication measured after 4 hrs by Western blot method relative to control. Also noted: scale not given: the % may be the effect or the level left.

Series [3] shares this target. The experiment in a line: Inhibition of Clostridium botulinum BoNT/A holotoxin-mediated SNAP-25 cleavage in mouse HBG3 cell-derived motor neurons preincubated for 30 mins followed by intoxication measured after 4 hrs by Western blot method.
Series [4] can be described thus: Distribution co-efficient, log D of the compound at pH 10 by reversed-phase thin-layer chromatographic method. It counts as physicochemical. Particulars: buffer. The essentials: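 Reversed-phase thin-layer chromatography at pH 10, mobile phase acetone/NH3/H2O (85/5/10).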
Series [5] deals with Botulinum neurotoxin type A (Clostridium botulinum) (UniProt P0DPI0). The experiment in a line: Inhibition of Clostridium botulinum BoNT/A light chain at 20 uM using P39 as substrate preincubated for 10 mins followed by substrate addition measured after 10 mins by HPLC method relative to control. An outline of the steps:
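Purified BoNT/A light chain (20 nM) with 0.2 mg/mL BSA in 50 mM HEPES pH 7.4, preincubated with compound for 10 min at room temperature. Cleavage fragments were separated by reversed-phase HPLC (214/280 nm). Percent inhibition was taken from fragment peak areas with vs without compound. Mean of three experiments.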

The target is the same in series [6]. Put plainly: (§1) Inhibition of Clostridium botulinum BoNT/A light chain using P39 as substrate preincubated for 10 mins followed by substrate addition measured after 10 mins by HPLC method.
Series [7] concerns the target Botulinum neurotoxin type A (Clostridium botulinum, UniProt P0DPI0). The description is as §1.
A short description of series [8]: Distribution co-efficient, log D of the compound at pH 1 by reversed-phase thin-layer chromatographic method. The class given is physicochemical. Particulars: buffer. An outline of the steps:
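Reversed-phase thin-layer chromatography at pH 1, mobile phase MeOH/HCl (70/30).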

As for `CC(CCNCCC12CC3CC(CC(C3)C1)C2)Nc1c(F)cnc2ccccc12` (stereo unspecified), the Activity in series [1] came to 30%; in series [2], 32%. In series [3], the inhibition entry is “Dose-dependent effect”. In addition, the chromatographic logD in series [4] came out at 4.13.
For the compound `N#Cc1ccc2scc(-c3ccc(CNCCCCNc4ccnc5ccccc45)cc3)c2c1`, the inhibition in series [5] is 84%; in series [6] it was “Dose-dependent effect”; in series [3] it was “Dose-dependent effect”. The compound also gave an IC50 in series [7] of 4.6 µM. The values for the Activity in series [1] and in series [2] were 21% and 26%, respectively. In series [4], the chromatographic logD was found to be 3.67.
`N#Cc1ccc(-c2ccc(-c3ccc(CNCCNc4ccnc5cc(Cl)ccc45)cc3)s2)cc1` displayed an inhibition in series [5] of 36%.
`C#Cc1ccc(-c2ccc(-c3ccc(CNCCCCCCCCNc4ccnc5ccccc45)cc3)s2)cc1`: the inhibition in series [5] was found to be 53%.
`CC(CCCN(C)Cc1ccc(-c2csc3ccc(F)cc23)cc1)Nc1ccnc2ccccc12` (stereo unspecified) yielded an inhibition in series [5] of 48%.
For `N#Cc1ccc(-c2ccc(-c3cccc(CNCCCCCCNc4ccnc5ccccc45)c3)s2)cc1`, the values for the inhibition in series [5], in series [6] and in series [3] were 68%, “Dose-dependent effect” and “Dose-dependent effect”, respectively. The IC50 in series [7] amounted to 8.7 µM. Further, the Activity in series [1] turned out to be 46%; in series [2], 71%. The chromatographic logD in series [8] was determined as 3.08.
On to `Fc1ccc2scc(-c3ccc(CNCCCCNc4ccnc5ccccc45)cc3)c2c1`, for which the inhibition in series [5] is 34%.
Take `CC(=O)O[C@H]1C[C@H]2[C@@H]([C@H](OC(C)=O)C[C@@H]3C[C@H](N)CC[C@@]32C)[C@@H]2CC[C@H]([C@H](C)CCCN(C)CCCCNc3ccnc4ccccc34)[C@@]12C`: the inhibition in series [5] is 52%; in series [6], “Dose-dependent effect”; in series [3], “Dose-dependent effect”. Also, the IC50 in series [7] was found to be 1.5 µM. For the same compound, the Activity in series [1] is 70%; in series [2], 69%. The chromatographic logD in series [8] worked out at 2.11.
As for `N#Cc1ccc(-c2ccc(-c3ccc(CNCCCCNc4ccnc5ccccc45)cc3)s2)cc1`, the values for the inhibition in series [5], in series [6] and in series [3] were 67%, “Dose-dependent effect” and “Dose-dependent effect”, respectively. Also, in series [7], the midpoint of inhibition, the IC50, lay at 9.3 µM. The results for the Activity in series [1] and in series [2] were 18% and 39%, respectively. The same compound came in with a chromatographic logD in series [8] of 2.93.
In series [5], `CN(CCCCCCNc1ccnc2ccccc12)Cc1ccc(-c2ccc(-c3ccc(C#N)cc3)s2)cc1` showed an inhibition of 55%.
Turning to `N#Cc1ccc2scc(-c3ccc(CNCCCCCCNc4ccnc5ccccc45)cc3)c2c1`, the inhibition is 75% in series [5], “Dose-dependent effect” in series [6] and “Dose-dependent effect” in series [3]. Further, in series [7], 3.3 µM corresponded to half-maximal inhibition (IC50). For the same compound, the results for the Activity in series [1] and in series [2] were 36% and 43%, respectively. Also, the chromatographic logD in series [4] is 3.85.
In the case of `CC(CCNCCC12CC3CC(CC(C3)C1)C2)Nc1ccnc2ccccc12` (stereo unspecified), the inhibition in series [5] came to 42%.
Same read-out and setting: the figure for `CN(CCCNc1ccnc2ccccc12)CCC12CC3CC(CC(C3)C1)C2` is 31%.
On to `C#Cc1ccc(-c2ccc(-c3ccc(CNCCNc4ccnc5cc(Cl)ccc45)cc3)s2)cc1`, for which, in series [5], the inhibition worked out at 19%.
Take `CC(CCCNCc1ccc(-c2csc3ccc(C#N)cc23)cc1)Nc1ccnc2ccccc12` (stereo unspecified): the inhibition is 61% in series [5], “Dose-dependent effect” in series [6] and “Dose-dependent effect” in series [3]. The same compound came in with an IC50 in series [7] of 10.2 µM. Also, the Activity in series [1] was 34%; in series [2], 53%. In series [4], this compound showed a chromatographic logD of 3.67.
As to `CC(CCNCC12CC3CC(CC(C3)C1)C2)Nc1c(F)cnc2ccccc12` (stereo unspecified), the Activity was 24% in series [1] and 23% in series [2]. In series [3], the inhibition entry is “Dose-dependent effect”. This compound gave a chromatographic logD in series [4] of 3.09.
Take `CN(CCCNc1ccnc2ccccc12)CC12CC3CC(CC(C3)C1)C2`: the figures for the inhibition in series [5] and in series [3] were 30% and “Dose-dependent effect”, respectively. For the same compound, the results for the Activity in series [1] and in series [2] were 30% and 31%, respectively.
In turn, `CC(=O)O[C@H]1C[C@H]2[C@@H]([C@H](OC(C)=O)C[C@@H]3C[C@H](N)CC[C@@]32C)[C@@H]2CC[C@H]([C@H](C)CCCNCCCC(=O)Nc3ccnc4cc(Cl)ccc34)[C@@]12C` gave an inhibition in series [5] of 37%.
`Fc1ccc2scc(-c3ccc(CNCCCCCCNc4ccnc5ccccc45)cc3)c2c1`: the inhibition in series [5] was 56%.
For `CC(CCNc1ccnc2cc(Cl)ccc12)NCC12CC3CC(CC(C3)C1)C2` (stereo unspecified), the values for the inhibition in series [5], in series [6] and in series [3] were 65%, “Dose-dependent effect” and “Dose-dependent effect”, respectively. Inhibition in series [7] was half-maximal at 2.7 µM (IC50). In addition, the Activity in series [1] was found to be 29%; in series [2], 30%. This compound also showed a chromatographic logD in series [4] of 3.4.
`N#Cc1ccc(-c2ccc(-c3ccc(CNCCCCCCNc4ccnc5cc(Cl)ccc45)cc3)s2)cc1` came in with an inhibition in series [5] of 30%.
Regarding `CC(CCN(C)CC12CC3CC(CC(C3)C1)C2)Nc1ccnc2ccccc12` (stereo unspecified), the inhibition in series [5] is 51%; in series [6], “Dose-dependent effect”; in series [3], “Dose-dependent effect”. The same compound gave an IC50 in series [7] of 5.2 µM. The results for the Activity in series [1] and in series [2] were 47% and 46%, respectively.
For the compound `CC(CCNc1ccnc2ccccc12)NCCC12CC3CC(CC(C3)C1)C2` (stereo unspecified), the Activity was determined as 23% in series [1] and 24% in series [2]. The inhibition result in series [3] is “Dose-dependent effect”.
For `N#Cc1ccc2c(-c3ccc(CNCCCCNc4ccnc5ccccc45)cc3)csc2c1`, the inhibition in series [5] came out at 23%.
Take `CC(=O)O[C@H]1C[C@H]2[C@@H]([C@H](OC(C)=O)C[C@@H]3C[C@H](N)CC[C@@]32C)[C@@H]2CC[C@H]([C@H](C)CCCN(C)CCCC(C)Nc3ccnc4ccccc34)[C@@]12C` (mixture of isomers): the figures for the inhibition in series [5], in series [6] and in series [3] were 85%, “Dose-dependent effect” and “Dose-dependent effect”, respectively. In series [7], this compound showed an IC50 of 0.7 µM. In addition, the Activity in series [1] stood at 20%; in series [2], 41%. This compound also displayed a chromatographic logD in series [8] of 2.38.
In turn, `N#Cc1ccc2c(-c3ccc(CNCCCCCCNc4ccnc5ccccc45)cc3)csc2c1` gave an inhibition in series [5] of 8%.
With `CC(CCNCCC12CC3CC(CC(C3)C1)C2)Nc1ccnc2cc(Cl)ccc12` (stereo unspecified), the inhibition in series [5] turned out to be 64%.
As to `CN(CCCCNc1ccnc2ccccc12)Cc1ccc(-c2csc3ccc(F)cc23)cc1`, the figures for the inhibition in series [5] and in series [3] were 46% and “Dose-dependent effect”, respectively. Also, the Activity worked out at 44% in series [1] and 55% in series [2]. This compound yielded a chromatographic logD in series [4] of 3.98.
In the same order, the values of `CC(CCNCC12CC3CC(CC(C3)C1)C2)Nc1c(F)cnc2cc(Cl)ccc12` (stereo unspecified) are 15%, “Dose-dependent effect”, 31%, 35% and 3.24.
Regarding `N#Cc1ccc(-c2ccc(-c3ccc(CNCCCCCCNc4ccnc5ccccc45)cc3)s2)cc1`, the values for the inhibition in series [5], in series [6] and in series [3] were 70 to 80%, “Dose-dependent effect” and “Dose-dependent effect”, respectively. Besides, the IC50 in series [7] worked out at 3.4 µM. Also, the Activity in series [1] turned out to be 22%; in series [2] it was 48%. Also, the chromatographic logD in series [8] stood at 3.08.
Compound `N#Cc1ccc(-c2ccc(-c3ccc(CNCCCCCCCCNc4ccnc5cc(Cl)ccc45)cc3)s2)cc1` came in with an inhibition in series [5] of 14%.
On to `CC(CCCNCc1ccc(-c2csc3ccc(F)cc23)cc1)Nc1ccnc2ccccc12` (stereo unspecified), for which the inhibition in series [5] is 69%; in series [6], “Dose-dependent effect”; in series [3], “Dose-dependent effect”. This compound displayed an IC50 in series [7] of 8.8 µM. In addition, the Activity in series [1] and in series [2] was 62% each time. The chromatographic logD in series [4] stood at 3.98.
Consider `CC(CCNCCC12CC3CC(CC(C3)C1)C2)Nc1c(F)cnc2cc(Cl)ccc12` (stereo unspecified), for which the values for the inhibition in series [5] and in series [3] were 2% and “Dose-dependent effect”, respectively. Moreover, the results for the Activity in series [1] and in series [2] were 30% and 29%, respectively. This compound registered a chromatographic logD in series [4] of 4.33.

The inhibition is the percentage by which the read-out fell short of the control. As usually defined, the chromatographic logD is lipophilicity estimated from chromatographic retention. The term IC50 denotes the concentration that inhibits the measured activity by half.
